# Measured values reported in ChEMBL document CHEMBL4052652, “Development of WNK signaling inhibitors as a new class of antihypertensive drugs” (Bioorg Med Chem, 2017).
# Active and inactive are the calls of the source. The rule behind the calls is not given here.
# What was measured:
# [1] = molecular target: STE20/SPS1-related proline-alanine-rich protein kinase (Rattus norvegicus, UniProt O88506); experiment: Inhibition of TAMRA-labelled WNK4 binding to recombinant rat C-terminal GST-fused SPAK (452 to 553 residues) expressed in Escherichia coli BL21 measured for 15 secs by FCS assay
# How it was run: (§1)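 GST-fused rat SPAK CCT (residues 452–553) expressed in E. coli BL21 with IPTG induction for 16 h at 28°C, then glutathione-affinity purified. TAMRA-labelled WNK4 RFQV peptide (2.7 nM final) incubated with 0.5 µM GST–SPAK-CCT in PBS with 0.05% Tween 20 and 1% DMSO for 30 min at 25°C. An AFQV-mutant peptide served as negative control. Binding read by FCS with 15 s acquisition, five measurements per sample, and IC50 calculated from the data.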
# HEK-293T [2] = experiment: Cytotoxicity against HEK293T cells after 40 hrs by CCK8 assay; assay type: cell-based; settings: Homo sapiens
# Mus musculus [3] = experiment: In-vivo inhibition of WNK signaling pathway in ip dosed C57BL/6 mouse assessed as reduction in phosphorylated NCC level after 90 mins by immunoblotting analysis; assay type: functional, organism-based
# How it was run: (§2)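 Male-unspecified C57BL/6 mice, 10 weeks old, given a single ip injection of 5, 10 or 20 mg/kg in 100 µL DMSO, with DMSO-alone controls. Kidneys taken 90 min later and homogenized in ice-cold 1% Triton X-100 buffer. Nuclear fraction removed, lysate denatured at 60°C for 20 min, and protein measured by Bradford. Total and phospho forms of SPAK, NCC (pSer71), NKCC1 (pThr206) and NKCC2 detected by quantitative immunoblotting.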
# Mus musculus [4] = experiment: In-vivo inhibition of WNK signaling pathway in C57BL/6 mouse assessed as reduction in NKCC1 phosphorylation at 5 to 20 mg/kg, ip after 90 mins by immunoblotting analysis; assay type: functional, organism-based; how it was run: as §2
# Mus musculus [5] = experiment: In-vivo inhibition of WNK signaling pathway in C57BL/6 mouse assessed as reduction in NKCC2 phosphorylation at 5 to 20 mg/kg, ip after 90 mins by immunoblotting analysis; assay type: functional, organism-based; how it was run: as §2
# [6] = molecular target: STE20/SPS1-related proline-alanine-rich protein kinase (Rattus norvegicus) (UniProt O88506); experiment: Inhibition of TAMRA-labelled WNK4 binding to recombinant rat C-terminal GST-fused SPAK (452 to 553 residues) expressed in Escherichia coli BL21 at > 10^-5 M measured for 15 secs by FCS assay; how it was run: as §1
# HEK-293T [7] = experiment: Cytotoxicity against HEK293T cells at 100 uM after 40 hrs by CCK8 assay; assay type: cell-based; settings: human
IC50 [1] [µM],SMILES,further results
35.6,CCOc1ccc2nc3cc(NCc4ccccc4)ccc3c(N)c2c1,–
6.9,CCOc1ccc2nc3cc(NC(=O)c4ccc(C#N)cc4)ccc3c(N)c2c1,IC50 (HEK-293T [2]): 25 µM; inhibition (Mus musculus [3]): Dose-dependent effect; inhibition (Mus musculus [4]): Active; inhibition (Mus musculus [5]): Active
36.9,CCOc1ccc2nc3cc(NC(=O)c4ccc(F)cc4)ccc3c(N)c2c1,–
–,CCOc1ccc2nc3cc(NC(=O)c4ccc(C#N)cc4)ccc3cc2c1,inhibition [6]: inactive
–,CCOc1ccc2nc3cc(NC(=O)c4ccc(C#N)cc4)ccc3c(Oc3ccccc3)c2c1,inhibition [6]: inactive
4.8,COc1ccc2nc3cc(NC(=O)Nc4ccc(C#N)cc4)ccc3c(N)c2c1,Activity (HEK-293T [7]): Non-Toxic; inhibition (Mus musculus [3]): Dose-dependent effect; inhibition (Mus musculus [4]): Active; inhibition (Mus musculus [5]): Active
2.6,CCOc1ccc2nc3cc(NC(=O)c4cccc(C#N)c4)ccc3c(N)c2c1,–
> 100,CCOc1ccc2nc3cc(NC(=O)c4cc(C(F)(F)F)cc(C(F)(F)F)c4)ccc3c(N)c2c1,–
20.9,CCOc1ccc2nc3cc(NC(=O)c4ccc([N+](=O)[O-])cc4)ccc3c(N)c2c1,–
7.6,CCOc1ccc2nc3cc(NC(=O)c4ccc5ccccc5c4)ccc3c(N)c2c1,–
28.2,CCOc1ccc2nc3cc(NC(=O)c4ccccc4)ccc3c(N)c2c1,–
3.9,CCOc1ccc2nc3cc(NC(=O)c4cccc([N+](=O)[O-])c4)ccc3c(N)c2c1,–
2.6,N#Cc1ccc(NC(=O)Nc2ccc3c(N)c4cc(O)ccc4nc3c2)cc1,–
8.2,CCOc1ccc2nc3cc(NC(=O)c4ccco4)ccc3c(N)c2c1,–
49,CCOc1ccc2nc3cc(NC(=O)c4ccc(Cl)cc4)ccc3c(N)c2c1,–
21.1,CCOc1ccc2nc3cc(NCc4ccc(OC)cc4OC)ccc3c(N)c2c1,–
53.5,CCOc1ccc2nc3cc(NCc4cccs4)ccc3c(N)c2c1,–
–,CCOc1ccc2nc3cc(NC(C)=O)ccc3c(N)c2c1,inhibition [6]: inactive
–,CCOc1ccc2nc3cc(NC(=O)c4ccc(C(=O)OC)cc4)ccc3c(N)c2c1,inhibition [6]: inactive
15.4,CCOc1ccc2nc3cc(NCc4ccco4)ccc3c(N)c2c1,IC50 (HEK-293T [2]): 4.2 µM
